Source: ChEMBL document CHEMBL4339209, “Chemical modifications of imidazole-containing alkoxyamines increase C-ON bond homolysis rate: Effects on their cytotoxic properties in glioblastoma cells” (Bioorg Med Chem, 2019)
Activity calls are given as the source filed them. No cut-off for these calls is given here.

Tests used:
[1] = Dissociation constant, pKa of the compound in 1:1 v/v D2O/CD3OD by 1H-NMR spectrometric method; type: physicochemical; details: 1:1 v/v D2O/CD3OD; read-out: pKa
Method in brief: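 Samples in D2O/CD3OD (1:1 v/v) were adjusted with DCl/NaOD to a series of pH* values, read on a meter calibrated with non-deuterated standards, and 1H-NMR was recorded at 400 MHz. Imidazole proton chemical shifts were plotted against pH* and fitted sigmoidally. The pKa* was converted by pH = 0.929 pH* + 0.42.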

[2] = Half life in H2O/MeOH buffered with Na2CO3/NaHCO3 at pH 10.3 in presence of alkyl radical scavenger TEMPOR by 31P[1H]-NMR analysis; type: physicochemical; details: for half-life: H2O/MeOH buffered with Na2CO3/NaHCO3, pH 10.3
[3] = Half life in H2O/MeOH buffered with HCl/KCl at pH 2.2 in presence of alkyl radical scavenger TEMPOR by 31P[1H]-NMR analysis; type: physicochemical; details: for half-life: H2O/MeOH buffered with HCl/KCl
[4] = Stability in H2O/MeOH buffered with Na2CO3/NaHCO3 at pH 10.3 assessed as temperature; type: physicochemical; details: buffer
[5] = Stability in H2O/MeOH buffered with HEPES/NaCl at pH 7.4 assessed as temperature; type: physicochemical; details: buffer
[6] = Stability in H2O/MeOH buffered with HCl/KCl at pH 2.2 assessed as temperature; type: physicochemical; details: buffer
[7] = Half life in H2O/MeOH buffered with HEPES/NaCl at pH 7.4 in presence of alkyl radical scavenger TEMPOR by 31P[1H]-NMR analysis; type: physicochemical; details: for half-life: H2O/MeOH buffered with HEPES/NaCl
U-87 MG = assay: Cytotoxicity against human U87MG cells assessed as reduction in cell survival measured after 72 hrs by MTT assay; type: functional, cell-based, U-87MG ATCC; details: for Activity: U-87MG ATCC
Method in brief: (§1)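 MTT viability on 2D cultures, U87-MG in DMEM and U251-MG in EMEM with […], both with 10% FBS and Pen Strep. 5000 cells seeded, then 72 h exposure to 500, 250, 100, 50, 25, 10 and 5 μM (DMSO at most […]). MTT 0.5 mg/mL for 1 h, formazan in DMSO read at 550 nm. Survival as % of control. IC50 determined graphically. At least triplicate.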

[8] = n-octanol/phosphate buffered saline partition coefficient, log D of the compound at pH 7.4 by shake-flask method; type: physicochemical; details: n-octanol/phosphate buffered saline, read-out: logD
Method in brief: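 Shake-flask partition between pre-saturated n-octanol and PBS at pH 7.4. The aqueous phase was quantified by RP-HPLC on a 4.6 × 50 mm column, eluting with CH3CN/H2O (each with 0.1% TFA) from 10:90 to 100:0 over 10 min.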

[9] = Stability in DMSO assessed as temperature; type: physicochemical
[10] = Stability in DMSO/TsOH assessed as temperature; type: physicochemical
[11] = Drug homolysis in DMSO assessed as activation energy in presence of alkyl radical scavenger TEMPOR by 31P[1H]-NMR analysis
[12] = Drug homolysis in DMSO/TsOH assessed as activation energy in presence of alkyl radical scavenger TEMPOR by 31P[1H]-NMR analysis
[13] = Drug homolysis in DMSO assessed as rate constant by measuring nitroxide level in presence of alkyl radical scavenger TEMPOR by 31P[1H]-NMR analysis
[14] = Drug homolysis in DMSO/TsOH assessed as rate constant by measuring nitroxide level in presence of alkyl radical scavenger TEMPOR by 31P[1H]-NMR analysis
U-251 [15] = assay: Cytotoxicity against human U251MG cells assessed as reduction in cell survival measured after 72 hrs by MTT assay; type: functional, cell-based; method in brief: as §1
U-251 [16] = assay: Cytotoxicity against human U251MG cells assessed as reduction in cell survival at IC50 measured after 72 hrs in presence of alkyl radical scavenger troxerutin by MTT assay; type: functional, cell-based
Method in brief: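 U251-MG cells in EMEM (10% FBS, Pen Strep, […]) were exposed for 72 h to alkoxyamine together with an equal concentration of the alkyl radical scavenger troxerutin. Survival was read by MTT (0.5 mg/mL, 1 h, OD 550 nm) as % of control, and compared with alkoxyamine alone. At least triplicate.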

Structure (SMILES) | pKa [1] | half-life [2] [h] | T [4] [°C] | T [5] [°C] | T [6] [°C] | half-life [7] [h] | IC50 (U-87 MG) [µM] | logD [8] | half-life [3] [h] | other results
CCOP(=O)(OCC)C(N(OC(C)c1cn(C)cn1)C(C)(C)C)C(C)(C)C (stereo in doubt; form 1) | 6.76 | 1560 | 80 | 80 | 80 | 792 | 25 to 380 | 3.5 | – | t1/2 ([3]; buffer): 65 h
CCOP(=O)(OCC)C(N(OC(C)c1nccn1C)C(C)(C)C)C(C)(C)C (stereo in doubt; form 1) | 6.28 | – | 80 | 70 | 60 | – | 25 to 380 | 3.4 | 2.4 | t1/2 ([2]; buffer, pH 10.3): 130 h; t1/2 ([7]; buffer): 31 h
CCOP(=O)(OCC)C(N(OC(C)c1c[nH]cn1)C(C)(C)C)C(C)(C)C (stereo in doubt; form 1) | 6.11 | 408 | 80 | 80 | 80 | 288 | 25 to 380 | 3.7 | 103 | –
CCOP(=O)(OCC)C(N(OC(C)n1ccnc1)C(C)(C)C)C(C)(C)C (stereo in doubt; form 1) [listing 1 of 2 here] | 5.62 | – | – | – | – | – | 25 to 380 | 3.4 | – | T [9]: 160 °C; T [10]: 160 °C
CCOP(=O)(OCC)C(N(OC(C)n1ccnc1)C(C)(C)C)C(C)(C)C (stereo in doubt; form 1) [listing 2 of 2 here] | – | – | – | – | – | – | – | – | – | Ea [11]: 35.6 kcal/mol; Ea [12]: 34.1 kcal/mol; Kdiss [13]: 2.69 ×10⁻⁴ /s; Kdiss [14]: 1.44 ×10⁻³ /s; Activity (U-87 MG): Dose-dependent effect; Activity (U-251 [15]): Dose-dependent effect; Activity (U-251 [16]): Active
CCOP(=O)(OCC)C(N(OC(C)c1ncc[nH]1)C(C)(C)C)C(C)(C)C (stereo in doubt; form 2) | 6.09 | 240 | 80 | 70 | 60 | 60 | 25 to 380 | 3.6 | 4 | –
CCOP(=O)(OCC)C(N(OC(C)n1ccnc1)C(C)(C)C)C(C)(C)C (stereo in doubt; form 2) | – | – | – | – | – | – | – | – | – | Ea [11]: 34.6 kcal/mol; Ea [12]: 33.7 kcal/mol; Kdiss [13]: 8.02 ×10⁻⁴ /s; Kdiss [14]: 2.45 ×10⁻³ /s; Activity (U-87 MG): Dose-dependent effect; Activity (U-251 [15]): Dose-dependent effect; Activity (U-251 [16]): Active
